Results on three molecules are retold here after publication PMC6034508 (Inorganic chemistry, 2018).

The test system of one test is DU-145 cells. Kind of test: Confocal imaging of intracellular fluorescence. It is filed as cell-based. The settings on record: DU-145, CLIK-148 50 μM for 24 h before 7 (30 μM). In outline:
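Live DU-145 cells are grown 48 h in 35 mm dishes (DMEM, 10% FBS, 37 °C, 5% CO2), then given 30 μM test compound or DMSO vehicle for 2 h, washed thrice and imaged in PBS. In the inhibition arm, cells receive 50 μM CLIK-148 for 24 h first. Confocal imaging uses 405 nm excitation, 501–740 nm emission and 1.5 μm z-stacks, with four biological replicates at 20×. Thresholded fluorescence per image is divided by manual cell count.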

The target of test [1] is T1, CTSL (Homo sapiens, UniProt P07711). Particulars: literature value; ref [47]; cited from earlier work.
T1 sequence (P07711 114-333): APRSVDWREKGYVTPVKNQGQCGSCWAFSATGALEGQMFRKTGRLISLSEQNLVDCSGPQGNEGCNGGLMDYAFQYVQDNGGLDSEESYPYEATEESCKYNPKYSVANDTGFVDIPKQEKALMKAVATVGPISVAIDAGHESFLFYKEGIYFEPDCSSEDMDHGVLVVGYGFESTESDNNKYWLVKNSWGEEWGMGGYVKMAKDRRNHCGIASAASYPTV
Test [2] has as its target T1, CTSL. Kind of test: Cathepsin L inhibition, progress curve assay with Z-Phe-Arg-AMC. It is filed as biochemical.
The next test deals with CTSS (Homo sapiens, UniProt P25774). Kind of test: Cathepsin S inhibition, progress curve assay with Z-Val-Val-Arg-AMC. It is filed as biochemical. In outline: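 Buffer is 50 mM phosphate, pH 6.5, with 2.5 mM EDTA, DTT 8 mM and <1% DMSO, at 25 °C. Test compound is run at 1–20 μM. […] Results are averages of three independent experiments, errors as standard deviations.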
CTSS, sequence (P25774 115-331): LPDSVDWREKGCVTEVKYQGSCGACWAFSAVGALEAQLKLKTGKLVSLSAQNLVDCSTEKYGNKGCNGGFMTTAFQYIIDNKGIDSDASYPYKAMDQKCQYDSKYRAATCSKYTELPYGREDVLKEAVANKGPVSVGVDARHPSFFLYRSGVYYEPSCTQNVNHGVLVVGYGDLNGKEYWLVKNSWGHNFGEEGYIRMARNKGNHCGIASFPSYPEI
In another test the target is CTSB (Homo sapiens, UniProt P07858). Kind of test: Cathepsin B inhibition, progress curve assay with Z-Arg-Arg-AMC. It is filed as biochemical. The method, boiled down: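 Buffer is 0.4 M acetate, pH 5.5, with 5 mM EDTA, 0.01% Triton X-100, DTT 10 mM and <1% DMSO, at 25 °C. Test compound is run at 1 nM to 100 μM. Enzyme is added last, and free AMC release is followed at once over 15 min. Progress curves are fitted to obtain kinact and Ki. CA-074 is the positive control. Values are means of three independent experiments ± SD.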

`CN(C)C(=O)[C@H](Cc1ccccc1)NC(=O)[C@H]1O[C@@H]1C(=O)NCCc1ccccn1` [CLIK-148, reference compound]: the “Decrease of intracellular fluorescence intensity of 7” value in the test with DU-145 cells is reported as “over 50%”. Besides, the “CTSL kinact/Ki” value at CTSL [1] is 11000 ± 3000 M⁻¹ s⁻¹.

Turning to `CN(C)C(=O)C(Cc1ccccc1)NC(=O)[C@H]1O[C@@H]1C(=O)NCCCNC(=O)c1ccc(-c2ccccn2)nc1` (stereo partly drawn) [Compound 2, (2S,3S)-N^2-(3-([2,2′-Bipyridine]-5-carboxamido)-propyl)-N^3-(1-(dimethylamino)-1-oxo-3-phenylpropan-2-yl)-oxirane-2,3-dicarboxamide], the Ki (as a rule, a measure of affinity in units of concentration, obtained from inhibition or displacement) at CTSL [2] was 0.74 ± 0.05 µM; at CTSS it was 3 ± 0.8 µM; at CTSB it was 296 ± 8 µM. On CTSL [2] (CTSL over CTSS), the “kinact/Ki ratio CTSL/CTSS (selectivity)” value was determined as 8. The kinact/KI at CTSL [2] (pH 5.5, read-out: CTSL kinact/Ki) was found to be 42300 ± 4100 M⁻¹ s⁻¹; on CTSS (pH 6.5, read-out: CTSS kinact/Ki), 5300 ± 200 M⁻¹ s⁻¹; on CTSB (pH 5.5, read-out: CTSB kinact/Ki), 9 M⁻¹ s⁻¹. At CTSL [2] (read-out: CTSL kinact (rate of irreversible inactivation)), the kinact – broadly, the rate constant of inactivation at saturating inhibitor – is 0.031 ± 0.002 s⁻¹. Moreover, the “Fold enhancement of CTSL kinact/Ki relative to free inhibitor 1” value at CTSL [2] (relative to 1) was “roughly 3 fold”.

On to `O=S(=O)([O-])C(F)(F)F.[C-]#[O+].[C-]#[O+].[C-]#[O+].[Re+].c1ccncc1.c1cnc2c(c1)ccc1cccnc12` [[Re(phen)(CO)3(pyridine)](OTf), reference compound], for which, at CTSL [2] (at concentrations up to 100 μM), the “CTSL inhibition, in words” value is listed as “no inhibition”.
